Screens deposited in PubChem BioAssay by several laboratories.
Lung fibro prol = blocks proliferation of human lung fibroblasts | LL 47 human lung fibroblast viability, ATP luminescence; active compounds read low | viability, % at 10 µM | actives 1.1% (n = 85,000) | AID 719;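 active = viability at or below 50% in the single dose screen; inactive = viability above 50%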;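 also: compound exposure lasted 72 h before the ATP readout; 100% = median luminescence of untreated cell-only wells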
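Test system: LL 47 human lung fibroblasts / Incubation: 72 h compound exposure at 37 °C after overnight plating / Technique: luminescent ATP detection, CellTiter-Glo / Compound dosing: 0.1% DMSO in all compound wells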
Cav3 T inh = inhibitors of human Cav3.2 T-type calcium channel. B-score at 10 µM. actives 4% (n = 100,000). O95180. Cav3.2-expressing cells, Fluo-4 calcium fluorescence FDSS; active compounds read low;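 active = single-dose well whose peak fluorescence ratio is a statistical outlier from its plate by either plate-standardised score or position-corrected B-score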
HUVEC inhibit = human endothelial cell proliferation inhibition; HUVEC proliferation, CellTiter-Glo luminescence, 72 h; active compounds read low; viability, % at 10 µM (by protocol); actives 1.1% (n = 86,000); AID 648;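 active = viability at or below 30%; inactive = viability above 30%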;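 also: 100% = median luminescence of DMSO-only cell control wells on each plate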
H69AR inhibit = blocks growth of human H69AR lung tumor cells; H69AR lung tumor viability, ATP luminescence, 72 h; active compounds read low; viability, % at 10 µM; actives 6% (n = 85,000); AID 598;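 active = viability at or below 40%; inactive = viability above 40%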;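 also: multidrug resistant small cell line overexpressing MRP-1 efflux transporter; 100% = mean luminescence of untreated control wells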
HCT116 bCat-KO = beta-catenin-lacking colon tumor cell growth suppression. HCT116 beta-catenin knockout viability, CellTiter-Glo, 60 h; active compounds read low. viability, % at 10 µM. actives 1.5% (n = 140,000). AID 818;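 active = viability at or under a set limit, the compound median less 4 SD, cut at about 6% in these data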;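 also: 0% = Hyamine 1622 control at 20 µM and 100% = untreated cell control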
HCT116 PTEN-null = suppresses growth of cells with PTEN deletion | viability, % at 10 µM | actives 1.2% (n = 140,000) | HCT116 PTEN-null viability, CellTiter-Glo, 60 h; active compounds read low;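 active = viability at or below a set limit, 4 SD under the median of all tested compounds, cut at about 3.7% in these data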;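 also: PTEN knockout HCT116 line with beta catenin targeted HCT116 as companion control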
* marks the source's active call; other numbers are inactive results. This is a sample that favours compounds with a hit; in the whole collection about 7.1% have one here.

Screening CCOc1cc(C(=S)N2CCCCC2)ccc1OS(=O)(=O)c1ccc(Br)cc1 returned Cav3 T inh -4.86*, HCT116 bCat-KO 69.4 and HCT116 PTEN-null 62.4.
Screening CCCCOc1ccc(C(=O)Nc2ccc(N3CCN(C)CC3)cc2)cc1 returned Lung fibro prol 27.8*, HUVEC inhibit 31.7, H69AR inhibit 22.7*, HCT116 bCat-KO 1.5* and HCT116 PTEN-null 1.8*.
Screening c1csc(-c2nc3c4ccccc4c4ccccc4c3[nH]2)c1 returned Lung fibro prol 89.0, Cav3 T inh -0.125, HUVEC inhibit 57.0, H69AR inhibit 29.6*, HCT116 bCat-KO 33.1 and HCT116 PTEN-null 47.3.
`Cc1ccc(Cn2ccc(NC(=O)c3cc4nc(-c5ccco5)cc(C(F)(F)F)n4n3)n2)cc1` gave Lung fibro prol 66.9, Cav3 T inh 0.146, HUVEC inhibit 68.4, H69AR inhibit 35.1*, HCT116 bCat-KO 61.4 and HCT116 PTEN-null 53.7.
`Cc1ccc(-c2noc(CSc3nnc(-c4ccncc4)n3-c3ccc(C)cc3)n2)cc1` gave Lung fibro prol 67.8, Cav3 T inh -2.98, HUVEC inhibit 69.6, H69AR inhibit 43.7, HCT116 bCat-KO 76.5 and HCT116 PTEN-null 69.5.
CCN(CC(=O)Nc1cc(Cl)ccc1C)c1ncnc2sc(C)c(C)c12 was read as HCT116 bCat-KO 61.8 and HCT116 PTEN-null 72.5.
For COc1ccc(CN2C(=O)c3ccccc3C(/C=N\OCc3ccc(F)cc3)C2=O)cc1 (centres undefined) the results were Cav3 T inh -3.72*, HCT116 bCat-KO 40.0 and HCT116 PTEN-null 33.8.
Cc1cc(C)c(OCC(=O)Nc2ccccc2N2CCOCC2)c(C)c1 was read as Lung fibro prol 73.6, Cav3 T inh -0.937, HUVEC inhibit 105.9, H69AR inhibit 77.6, HCT116 bCat-KO 31.7 and HCT116 PTEN-null 32.5.
`Cc1ccc(-n2nnnc2Sc2ccc(S(=O)(=O)NCCN(C)C)cc2[N+](=O)[O-])cc1` gave HCT116 bCat-KO 1.7* and HCT116 PTEN-null 1.6*.
Screening CCOC(=O)N1CCN(C(=O)c2ccc(CN(c3ccccc3)S(C)(=O)=O)cc2)CC1 returned Lung fibro prol 100.1, Cav3 T inh 1.09, HUVEC inhibit 108.1, H69AR inhibit 92.4, HCT116 bCat-KO 94.6 and HCT116 PTEN-null 98.5.
`Cc1cnc(NC(=O)c2cc3c(s2)CCCC3)s1` gave Lung fibro prol 83.4, Cav3 T inh -1.31, HUVEC inhibit 75.8, H69AR inhibit 23.9*, HCT116 bCat-KO 65.2 and HCT116 PTEN-null 64.7.
C#CCNc1nc(C)nc2c1nnn2Cc1ccccc1F was read as Cav3 T inh -0.14, HUVEC inhibit 108.5, H69AR inhibit 95.4, HCT116 bCat-KO 99.5 and HCT116 PTEN-null 106.2.
`CCc1ccc2[nH]c(=O)c(C3C(C#N)=C(N)Oc4c3ccc3cccnc43)cc2c1` (centres undefined) gave Lung fibro prol 69.6, Cav3 T inh -1.16, HUVEC inhibit 56.9, H69AR inhibit 0.8*, HCT116 bCat-KO 13.4 and HCT116 PTEN-null 14.6.
Screening CCOC(=O)c1cccc(NC(=O)CSc2nnc(C)n2Cc2ccccc2)c1 returned Lung fibro prol 94.5, Cav3 T inh -0.368, HUVEC inhibit 91.5, H69AR inhibit 71.7, HCT116 bCat-KO 86.5 and HCT116 PTEN-null 92.7.
`O=C(Nc1cccc(C(F)(F)F)c1)N1CCN(C(=O)Nc2cccc(C(F)(F)F)c2)CC1` gave HCT116 bCat-KO 95.5 and HCT116 PTEN-null 94.0.
CC(C)NC(=O)NC(=O)CSc1nnc(COc2ccccc2Cl)o1 was read as Cav3 T inh -1.96, HCT116 bCat-KO 99.3 and HCT116 PTEN-null 99.2.
Screening CCCCNC(=O)NS(=O)(=O)c1ccc(NS(=O)(=O)c2ccccc2)cc1 returned Lung fibro prol 105.7, Cav3 T inh 0.0247, HUVEC inhibit 109.2, H69AR inhibit 95.8, HCT116 bCat-KO 101.0 and HCT116 PTEN-null 108.1.
For COC(=O)c1[nH]c2ccc(C)cc2c1NC(=O)CN1CCN(c2ccccc2)CC1 the results were Lung fibro prol 80.4, Cav3 T inh -3.89, HUVEC inhibit 68.6, H69AR inhibit 70.3, HCT116 bCat-KO 34.5 and HCT116 PTEN-null 26.8.
For CC(C)CCNc1nnnc2c1sc1nc(N3CCOCC3)c3c(c12)CC(C)(C)SC3 the results were Lung fibro prol 90.6, Cav3 T inh -4.78*, HUVEC inhibit 97.4, H69AR inhibit 47.9, HCT116 bCat-KO 87.4 and HCT116 PTEN-null 83.7.
O=C(Nc1cccc(-c2cn3ccccc3n2)c1)c1cccs1 was read as HCT116 bCat-KO 97.3 and HCT116 PTEN-null 85.8.
For O=c1[nH]c(NCCCO)nc2c1C1(CCCC1)Cc1ccccc1-2 the results were Lung fibro prol 98.0, Cav3 T inh -4.06*, HUVEC inhibit 86.5, H69AR inhibit 92.2, HCT116 bCat-KO 65.2 and HCT116 PTEN-null 73.5.
`Cn1c(N)c(C(=O)c2ccc(C#N)cc2)c(=O)n(C)c1=O` gave HCT116 bCat-KO 94.4 and HCT116 PTEN-null 89.7.
For COc1ccc(NC(=O)CSc2ccc3c4c(cccc24)C(=O)c2ccccc2-3)cc1 the results were Cav3 T inh -4.36, HCT116 bCat-KO 6.4 and HCT116 PTEN-null 3.4*.
`COC(=O)C1C(=O)C2=C(CC1C)NC(C)=C(C(=O)OCCOc1ccccc1)C2c1ccc(C)o1` (centres undefined) gave Lung fibro prol 101.3, Cav3 T inh -5.15*, HUVEC inhibit 91.1, H69AR inhibit 82.7, HCT116 bCat-KO 82.6 and HCT116 PTEN-null 81.1.
For O=C(CCl)Nc1cc(-c2ccccc2)nn1-c1ccccc1 the results were Lung fibro prol 6.8*, HUVEC inhibit 14.5*, H69AR inhibit 1.2*, HCT116 bCat-KO 3.6* and HCT116 PTEN-null 2.5*.
`CCc1ccc(C(=O)Cn2ncc(Cl)c(Cl)c2=O)cc1` gave Lung fibro prol 28.9*, Cav3 T inh 1.04, HUVEC inhibit 6.8*, H69AR inhibit 6.1*, HCT116 bCat-KO 4.8* and HCT116 PTEN-null 3.0*.
Screening COc1cc(C)c(C(=O)Oc2cc(C)c(C(=O)O)c(O)c2C)c(OC)c1C returned Cav3 T inh -4.36*.
CCCCCCCN=CC1=C(O)CC(c2ccccc2)CC1=O (centres undefined) was read as HCT116 bCat-KO 98.9 and HCT116 PTEN-null 93.2.
For CCC1C/C(=C\c2cccnc2)C(=O)/C(=C/c2cccnc2)C1 (centres undefined) the results were HCT116 bCat-KO 2.2* and HCT116 PTEN-null 1.5*.
